Test results published in ChEMBL document CHEMBL4513216, “Probing the Open Global Health Chemical Diversity Library for Multistage-Active Starting Points for Next-Generation Antimalarials” (ACS Infect Dis, 2020).

Test: Toxicity liver stage against HepG2, at 10uM
Type: cell-based
Set-up: test concentration 10 uM, cell line HepG2-A16-CD81EGFP
Conditions: human, HepG2-A16-CD81EGFP cells; read-out: INHIBITION
How it was run: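 Uninfected HepG2-A16-CD81EGFP cells, 3 × 10^3 per well, 1536-well, plated on prespotted compound at 10 μM final, parasite-free screening media added to match infected plates; puromycin 10 μM positive, DMSO 0.5% negative; run in parallel with 48 h PbLuc assay at 37 °C, 5% CO2; viability by CellTiter-Glo luminescence, normalized to controls.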

| Structure (SMILES) | cytotoxicity at 10 µM |
| --- | --- |
| COCCCNS(=O)(=O)c1ccc(N2CCCCS2(=O)=O)cc1 | 0.308% |
| CN(C)C(=O)c1cccc(CNc2ccc(C#N)cn2)c1 | -4.73% |
| CCN(CC)CCNC(=O)c1ccc(-n2ccc3ccccc32)s1 | 8.01% |
| COc1cccc(C(=O)NCC(c2cccn2C)N2CCCC2)c1OC (centres undefined) | -2.4% |
| O=S(=O)(NCC(O)c1ccc(C(F)(F)F)cc1)C1CC1 (centres undefined) | -6.9% |
| COCC1c2nnn(CC3CC3)c2CCN1C(=O)c1sccc1C (centres undefined) | -147% |
| CC(C)c1cccc(NC(=O)Cn2c(=O)n(C)c(=O)c3sccc32)c1 | 42% |
| COC(=O)c1cccc(C(=O)N2CCN(c3cccc(C)c3C)CC2)n1 | 79.9% |
| CC(C(=O)NN1CCOCC1)n1nc(C(F)(F)F)c(Cl)c1C1CC1 (centres undefined) | -0.37% |
| CCN1CCN(C(=O)c2cc(NC(=O)c3ccccc3)n(C)n2)CC1 | 8.91% |
| Cn1nc(C(=O)NC2CC2)cc1NC(=O)C1CC1 | -4.02% |
| CCc1nccn1CC(=O)Nc1cccc(N2CCCC2)c1 | 17.1% |
| Fc1ccc(Cc2cccc(C3CCN(C4CCOCC4)CC3)n2)cc1 | 4.3% |
| Cc1cccnc1CN1CC[C@H](Oc2cccc(F)c2)[C@@](C)(O)C1 | -5.77% |
| CCn1cc(C(=O)N2CCOC(c3nc(-c4cccs4)no3)C2)cn1 (centres undefined) | 2.91% |
| CC(=O)N1C[C@@H](c2ccsc2)[C@@H]2CN(Cc3ccccc3Cl)CC[C@@H]21 | 3.16% |
| O=C(CCC1CCCC1)N1CCC(c2ncc3c(n2)CCNC3)CC1 | -3.91% |
| Cc1nc(NS(=O)(=O)c2cccc(F)c2C)no1 | 5.3% |
| Cc1noc(C)c1CN1CCN(Cc2nc(C3CC3)no2)CC1 | 31.4% |
| Cn1nccc1C1CCN(Cc2ccn(-c3ccccc3)n2)CC1 | 17.3% |
| COC(=O)CN(C(=O)C(C)c1c(F)cccc1F)c1cccc(C)n1 (centres undefined) | -2.8% |
| CS(=O)(=O)C1(C(=O)NC2CCc3nccn3C2)CCCC1 (centres undefined) | -14% |

| Structure (SMILES) | cytotoxicity at 10 µM |
| --- | --- |
| O=C(c1cc(-c2ccccc2)nc2onc(C3CC3)c12)N1CC[C@H](O)C1 | -36.7% |
| Fc1ccc(NCc2ccncc2)c(OC(F)F)c1 | 10.5% |
| COCCCSc1ccc(NCc2ccc(C)cn2)cc1 | 15.8% |
| Cc1nc(CNC2CCc3nc(C(C)C)nn3C2)oc1C (centres undefined) | -4.1% |
| Cc1c(NCc2ccc(C#N)cc2)cccc1S(=O)(=O)NC1CC1 | 20.9% |
| Cc1cnn(Cc2cc(F)ccc2F)c1NC(=O)C1CCOCC1 | -0.303% |
| NC(=O)c1ccc(N2CCCCC2)c(NC(=O)c2ccc(F)cc2Cl)c1 | -4.2% |
| Cc1cc(C)n(C2CN(CC(=O)N(C)Cc3ccsc3)C2)n1 | -0.912% |
| O=C(c1cccnc1)N1CCCC1C1CCN(Cc2ccccc2)CC1 (centres undefined) | -3.24% |
| CC(C)(C)c1cnc(CN(Cc2cccnc2)CC2CCCO2)o1 (centres undefined) | 5.82% |
| CCOC(=O)N1CCN(C(=O)c2sc(-c3ccccc3)nc2C)CC1 | -3.08% |
| O=S(=O)(NCC1COCCO1)c1ccc(C2CCCCC2)cc1 (centres undefined) | 27.5% |
| CC(C)c1ccc(C(N)c2cccs2)cc1 (centres undefined) | 15.4% |
| Cc1cc(C)c(CNC(=O)NCC2Cc3ccccc3O2)c(=O)[nH]1 (centres undefined) | -5.21% |
| CN1CCC(CN(C)S(=O)(=O)CC2CCCCC2)CC1 | 0.304% |
| COc1ccc(C(C)NC(=O)N2CCNC(=O)CC2)cc1F (centres undefined) | 13.5% |
| Cc1ncccc1CNCC1COC2(CCCCC2)O1 (centres undefined) | -149% |
| c1cncc(-c2nnc(C3(c4ccc5c(c4)OCO5)CCOCC3)o2)c1 | 4.02% |
| CC(C)CC(NC(=O)CSc1ccc(F)c(Cl)c1)C(=O)O (centres undefined) | -46% |
| CO[C@H]1CN(C(=O)OC(C)(C)C)CC1NCc1ccco1 (some centres undefined) | -46.9% |
| O=C(c1ccccc1)N1CCCN(C(=O)c2ncncc2Cl)CC1 | 4.26% |
| CNC(=O)c1c(C)cccc1NCc1noc(C2CC2)n1 | 29.7% |

| Structure (SMILES) | cytotoxicity at 10 µM |
| --- | --- |
| CN1CCCc2ccc(S(=O)(=O)NC(=O)C3CC=CC3)cc21 | 2.84% |
| Cn1ccc(NC(=O)NC2CCCN(c3ccccc3Cl)C2=O)n1 (centres undefined) | -49.4% |
| COc1ccc(CN(C)c2nc3c(cnn3C)c(=O)[nH]2)c(OC)c1 | 58.9% |
| CC(C)(C)C(=O)c1ccsc1NC(=O)CCNC(=O)c1ccco1 | -52.7% |
| CN(C)Cc1noc2c1CN(Cc1ccc[nH]1)CC2 | 7.01% |
| O=C([C@H]1COC[C@H]2CN(C3CCCC3)C[C@H]21)N1CCOCC1 | -105% |
| CCc1cc(N(C)Cc2ccnc(C)c2)n2nc(C)c(C)c2n1 | 61.6% |
| Cc1nc(CN2CCN(c3nc4c(s3)c(C)nn4C)CC2)cs1 | 15.6% |
| Nc1nc2c(c(N3CCN(C(=O)c4cccs4)CC3)n1)CCCC2 | 7.9% |
| Clc1cc(N2CCN3CCCCC3C2)nc2[nH]ccc12 (centres undefined) | -9.74% |
| Cc1cc2c(N3CCC(N(C)Cc4cnn(C)c4)CC3)ncnc2s1 | -1.13% |
| C[C@@H]1CN(C2(C(=O)N3CCSCC3)Cc3ccccc3C2)C[C@H](C)O1 | 0.66% |
| Oc1cccc(CN2CCN(c3nccc(CCC(F)(F)F)n3)CC2)c1 | -18.7% |
| O=C(c1coc(COc2cccc3cnccc23)n1)N1CCSCC1 | -77.9% |
| Cc1ccc2nc(C)cc(C(=O)N3C[C@H]4CCC[C@@]4(CO)C3)c2c1 | 2.53% |
| Cc1cncc(C(=O)N2C[C@@H](C(=O)O)[C@H](C(C)C)C2)c1 | -4.31% |
| CCC[C@H]1CN(S(=O)(=O)c2ccc(-c3c(C)noc3C)s2)C[C@@H]1N | 8.4% |
| c1cc(-c2cscn2)cc(N2CCC(NCCc3cccs3)CC2)c1 | 8.65% |
| COCCNc1ncnc2c1CCN(C(=O)CC1CCC(=O)N1)CC2 (centres undefined) | 1.15% |
| Cc1ccc(NCCCNC(=O)C2CCCN(Cc3ccco3)C2)nc1 (centres undefined) | 3.15% |
| CCn1ccc(C(=O)N2CCCN(Cc3ccccc3F)CC2)cc1=O | 9.47% |
| Cc1noc(C)c1CN(C)c1ncnc2onc(C)c12 | -20.7% |

| Structure (SMILES) | cytotoxicity at 10 µM |
| --- | --- |
| CN(C)CC(Nc1nc(N)nc2c1CCNCC2)c1ccccc1 (centres undefined) | -2.92% |
| CC(=O)c1ccc(N2CCCC(CO)(Cc3ccccc3C)C2)nc1 (centres undefined) | 10.1% |
| Cc1nc2c(c(NCc3nc4ccccc4s3)n1)CCNCC2 | -37.8% |
| Cc1cc(CC(C)NC(=O)Cc2cc(F)ccc2C)[nH]n1 (centres undefined) | -42.9% |
| O=C1NCCCC12CCN(Cc1ccc(SC3CCCCC3)o1)C2 (centres undefined) | -3.33% |
| CC(CN1CCCCCC1)NCc1nncn1C1CCCCC1 (centres undefined) | -5.59% |
| CCc1cnc(N)nc1NCc1ccc(OC)cc1OC | 14.7% |
| CCOC(=O)CC(NC(=O)c1cn(Cc2ccccc2F)nn1)C(C)C (centres undefined) | -0.99% |
| O=C1CN(Cc2cnc3c(-c4ccccc4)cnn3c2)CCCN1 | 3.32% |
| NCC(=O)N1CCCCC1c1ccc(F)cc1 (centres undefined) | -43.4% |
| CCC[C@H]1CN(Cc2cc(C#N)n(C)c2C)C[C@@H]1N(C)C | -152% |
| O=C(c1csnn1)N1CCc2[nH]nc(COc3cccc(Cl)c3)c2C1 | -60% |
| Nc1cc(N2CCC(c3cc(Cc4ccccc4)n[nH]3)CC2)ccn1 | 24.6% |
| Cc1nc2ccccc2n1Cc1cc(C(=O)N2C[C@@H](C)O[C@@H](C)C2)no1 | 25.7% |
| CN1CC2(CCN(CCOCCO)CC2)CC(c2ccccc2)C1=O (centres undefined) | -9.88% |
| Cc1cnc(C)c(N2CCN(Cc3ccc(C)c(C)c3)CC2)n1 | 6.68% |
| Cc1ncsc1CN1C[C@H](NC(=O)C2CCOCC2)[C@@H](C(C)C)C1 | 6.67% |
| Cc1cc(CC2COc3ccccc3C2)cnc1N (centres undefined) | 0.873% |
| CC(C)(C)c1nccc(C2(c3ccccc3Cl)CCNCC2)n1 | -1.15% |
| CCCn1cc(-c2ccnc(NC3CCCc4ccccc43)n2)c(C)n1 (centres undefined) | 81.4% |
| C=Cc1ccc(C(=O)N2CCCC(Nc3ccc(OC)cc3)C2)cc1 (centres undefined) | -12% |
| CN(C(=O)c1ccccn1)c1nc2c(s1)CCc1c-2cnn1C | 11.7% |

| Structure (SMILES) | cytotoxicity at 10 µM |
| --- | --- |
| Cc1cc(C)c2cc(CNCc3ccccc3)c3nn(C)c(=O)n3c2c1 | -1.47% |
| CC1CN(C)CCN1C(=O)c1cnn(-c2cccc(Cl)c2)c1 (centres undefined) | -8.68% |
| c1ccc(CCCN2CCN(c3ccc4nncn4n3)CC2)cc1 | 4.2% |
| O=C(c1cc(C2CC2)[nH]n1)N1CCN(Cc2ccc(Cl)cc2)CC1 | 37.2% |
| NC(=O)c1ccc(CNC(=O)Nc2cn[nH]c2)cc1 | -20.4% |
| Cc1nn(C)c(C)c1C1CCCN1Cc1cccc(OCC(N)=O)c1 (centres undefined) | -0.192% |
| CCc1nc(CN2CCCN(C(=O)CCc3ccco3)CC2)cs1 | 1.42% |
| O=C(NCC1CCC2(CCNCC2)CO1)c1cnccn1 (centres undefined) | 9.51% |
| CCOc1cc(CN[C@@H]2COC[C@H]2Cc2cc(C)no2)ccc1O | 14.8% |
| COc1ccc(CN2CCCC3(CCN(c4ccsc4)C3=O)C2)cc1 (centres undefined) | 6.92% |
| CCN(CC)[C@@H]1CN(C(=O)c2ccc(C#N)cc2)[C@@H]2CCCO[C@H]12 | -151% |
| CN(C)C(=O)CN1CCc2ncnc(NC3CCC3)c2CC1 | -94.4% |
| Cc1ncccc1NC(=O)[C@H]1C[C@@H]2CCN(Cc3ccsc3)C[C@H]2O1 | -79.1% |
| CN(C)C(=O)CN1CCC2(CCCN(Cc3cccnc3)C2)C1=O (centres undefined) | -103% |
| Cc1nc(C2(O)CCCNCC2)sc1CCOc1ccc(Cl)cc1 (centres undefined) | 12.7% |
| Cc1ccc2c(n1)N(CCN(C)C)CCN(C(=O)c1cccs1)C2 | -69.8% |
| CN(C)[C@@H]1CCN(C(=O)Cc2cccs2)[C@H]1Cc1ccncc1 | -70.1% |
| Cn1cccc1C(=O)N1CCC2(CCN2c2ncccn2)C1 (centres undefined) | 10.7% |
| NC(=O)N1CCc2cc(C(=O)O)c(-c3ccsc3)nc2CC1 | 18.3% |
| Cc1nc(CN2CCC3(CC2)CCN(C(=O)c2cscn2)C3)cs1 | -71.9% |
| CCC1=NN2C(=N)C(=Cc3cccn3-c3cccc(Cl)c3)C(=O)N=C2S1 | -5.7% |
